In ChEMBL document CHEMBL3739347, “Tubulin modulating antifungal and antiproliferative pyrazinone derivatives” (Bioorg Med Chem, 2016):

Tests used:
Assay type in all cases: functional
Parastagonospora nodorum [1] = assay: Antifungal activity against Stagonospora nodorum infected in wheat seedlings at 40 ppm relative to control
Method in brief: (§1)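 Wheat seedlings, treated the day before, inoculated with a Stagonospora nodorum spore suspension. Held in a saturated atmosphere at 20 °C for 48 h, then 5 days in a growth chamber at 22 °C, then disease rated. Rates in ppm. Scored as percent control relative to untreated control plants.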

Botrytis cinerea [2] = assay: Antifungal activity against Botryotinia fuckeliana infected in orange pixie tomato seedlings at 200 ppm relative to control
Method in brief: (§2)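 Orange Pixie tomato seedlings sprayed to run-off with test suspension, then inoculated next day with a Botryotinia fuckeliana spore suspension. Kept saturated at 20 °C for 48 h, then 1 more day at 24 °C in a growth chamber before rating. Rates in ppm. Expressed as percent control relative to untreated control plants.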

Puccinia triticina [3] = assay: Antifungal activity against Puccinia recondita f. sp. tritici infected in wheat seedlings at 40 ppm relative to control
Method in brief: (§3)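 Test suspension sprayed to run-off on Stevens wheat seedlings. Next day inoculated with a Puccinia recondita f. sp. tritici spore suspension. Held 24 h in a saturated atmosphere at 20 °C, then 7 days in a 20 °C growth chamber before disease rating. Rates in ppm. Given as percent control versus untreated control plants.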

Botrytis cinerea [4] = assay: Antifungal activity against Botryotinia fuckeliana infected in orange pixie tomato seedlings at 40 ppm relative to control; method in brief: as §2
Puccinia triticina [5] = assay: Antifungal activity against Puccinia recondita f. sp. tritici infected in wheat seedlings at 200 ppm relative to control; method in brief: as §3
Parastagonospora nodorum [6] = assay: Antifungal activity against Stagonospora nodorum infected in wheat seedlings at 200 ppm relative to control; method in brief: as §1
Puccinia triticina [7] = assay: Antifungal activity against Puccinia recondita f. sp. tritici infected in wheat seedlings at 10 ppm relative to control; method in brief: as §3
Botrytis cinerea [8] = assay: Antifungal activity against Botryotinia fuckeliana infected in orange pixie tomato seedlings at 10 ppm relative to control; method in brief: as §2
Parastagonospora nodorum [9] = assay: Antifungal activity against Stagonospora nodorum infected in wheat seedlings at 10 ppm relative to control; method in brief: as §1
Botrytis cinerea [10] = assay: Antifungal activity against Botryotinia fuckeliana infected in orange pixie tomato seedlings at 2 ppm relative to control; method in brief: as §2
Puccinia triticina [11] = assay: Antifungal activity against Puccinia recondita f. sp. tritici infected in wheat seedlings at 2 ppm relative to control; method in brief: as §3
Parastagonospora nodorum [12] = assay: Antifungal activity against Stagonospora nodorum infected in wheat seedlings at 2 ppm relative to control; method in brief: as §1

Structure (SMILES) | Activity (Parastagonospora nodorum [1]) | Activity (Botrytis cinerea [2]) | Activity (Puccinia triticina [3]) | Activity (Botrytis cinerea [4]) | Activity (Puccinia triticina [5]) | Activity (Parastagonospora nodorum [6]) | Activity (Puccinia triticina [7]) | Activity (Botrytis cinerea [8]) | Activity (Parastagonospora nodorum [9]) | Activity (Botrytis cinerea [10]) | Activity (Puccinia triticina [11]) | Activity (Parastagonospora nodorum [12])
CC(C)Cn1c(C(C)C)c(Cl)nc(-n2cccn2)c1=O | 0% | 99% | 18% | 99% | 98% | 0% |  |  |  |  |  | 
CC(C)Cn1c(-c2c(F)cccc2F)c(Br)nc(-n2cccn2)c1=O | 100% | 100% | 99% | 100% | 100% | 100% | 88% | 99% | 86% |  |  | 
CC[C@H](C)Cn1c(-c2c(F)cccc2F)c(Cl)nc(C(N)=O)c1=O | 95% |  | 100% | 99% |  |  | 99% | 97% | 0% | 92% | 80% | 0%
CC[C@H](C)Cn1c(-c2c(F)cccc2F)c(Cl)nc(-n2nccn2)c1=O | 0% | 97% | 19% | 0% | 86% | 0% |  |  |  |  |  | 
CC(C)Cn1c(-c2c(F)cccc2F)c(Cl)nc(-c2ccccn2)c1=O | 0% | 100% | 85% | 99% | 99% | 99% |  |  |  |  |  | 
CC[C@H](C)Cn1c(-c2c(F)cccc2F)c(Cl)nc(C(=O)NC)c1=O | 51% |  | 99% | 99% |  |  | 74% | 90% | 0% | 57% | 0% | 0%
CC[C@H](C)Cn1c(-c2c(F)cccc2F)c(Cl)nc(-n2ccnc2)c1=O | 0% | 0% | 0% | 0% | 0% | 0% | 0% | 0% | 0% |  |  | 
O=c1c(-n2cccn2)nc(Cl)c(-c2c(F)cc(F)cc2F)n1CC1CC1 | 100% |  | 100% | 99% |  |  | 100% | 98% | 100% | 98% | 80% | 0%
CC(C)Cn1c(-c2c(F)cccc2F)c(Cl)nc(-c2nccs2)c1=O | 0% |  | 0% | 0% |  |  | 0% | 0% | 0% | 0% | 0% | 0%
C=CCn1c(-c2c(F)cc(F)cc2F)c(Cl)nc(-n2cccn2)c1=O | 100% |  | 99% | 99% |  |  | 89% | 99% | 97% | 70% | 0% | 0%
CCCCn1c(-c2c(F)cc(F)cc2F)c(Cl)nc(-n2cccn2)c1=O | 100% |  | 100% | 100% |  |  | 88% | 0% | 98% | 0% | 26% | 0%
CC(C)Cn1c(C2CC2)c(Cl)nc(-n2cccn2)c1=O | 0% | 0% | 0% | 0% | 0% | 0% |  |  |  |  |  | 
CC[C@H](C)Cn1c(-c2c(F)cccc2F)c(Cl)nc(-n2cncn2)c1=O | 94% | 100% | 98% | 100% | 98% | 100% |  |  |  |  |  | 
Cc1ccn(-c2nc(Cl)c(-c3c(F)cccc3F)n(CC(C)C)c2=O)n1 | 95% |  | 100% | 100% |  |  | 94% | 100% | 0% | 95% | 25% | 0%
O=c1c(-n2cccn2)nc(Cl)c(-c2c(F)cc(F)cc2F)n1CC(F)(F)C(F)(F)F | 100% |  | 100% | 100% |  |  | 99% | 100% | 89% | 99% | 91% | 0%
CC(C)Cn1c(-c2c(F)ccc(F)c2F)c(Cl)nc(-n2cccn2)c1=O | 100% |  | 100% | 100% |  |  | 99% | 98% | 87% | 94% | 32% | 0%
O=c1c(-n2cccn2)nc(Cl)c(-c2c(F)cc(F)cc2F)n1-c1ccc(Cl)cc1 | 100% |  | 100% | 99% |  |  | 100% | 99% | 100% | 92% | 96% | 78%
CC(C)Cn1c(-c2c(F)cccc2F)c(Cl)nc(-c2ccncc2)c1=O | 0% |  | 0% | 0% |  |  | 0% | 0% | 0% | 0% | 0% | 0%
Cc1nc(-n2cccn2)c(=O)n(CC(C)C)c1-c1c(F)cccc1F | 98% |  | 100% | 100% |  |  | 92% | 99% | 0% | 0% | 0% | 0%
CC(C)Cn1c(-c2c(F)cccc2F)cnc(-n2cccn2)c1=O | 0% |  | 0% |  | 98% | 0% | 0% |  | 0% |  |  | 
CC(C)Cn1c(C(C)(C)C)c(Cl)nc(-n2cccn2)c1=O | 0% | 0% | 0% | 0% | 0% | 0% |  |  |  |  |  | 
O=c1c(-n2cccn2)nc(Cl)c(-c2c(F)cc(F)cc2F)n1-c1cccc(Cl)c1 | 99% |  | 100% | 100% |  |  | 99% | 99% | 99% | 97% | 86% | 73%
CC(C)Cn1c(-c2c(F)cccc2F)c(Cl)nc(-c2cccnc2)c1=O | 0% |  | 0% | 0% |  |  | 0% | 0% | 0% | 0% | 0% | 0%
CC[C@H](C)Cn1c(-c2c(F)cccc2F)c(Cl)nc(C#N)c1=O | 0% | 99% | 74% | 99% | 96% | 0% |  |  |  |  |  | 
O=c1c(-n2cccn2)nc(Cl)c(-c2c(F)cc(F)cc2F)n1-c1ccccc1Cl | 100% |  | 100% | 100% |  |  | 100% | 100% | 94% | 99% | 97% | 0%
O=c1c(-n2cccn2)nc(Cl)c(-c2c(F)cc(F)cc2F)n1-c1ccccc1 | 99% |  | 99% | 100% |  |  | 87% | 100% | 98% | 100% | 45% | 60%
O=c1c(-n2cccn2)nc(Cl)c(-c2c(F)cc(F)cc2F)n1CC(F)(F)C(F)(F)C(F)(F)F | 99% |  | 99% | 100% |  |  | 96% | 99% | 78% | 38% | 68% | 0%
CC(Cn1c(-c2c(F)cc(F)cc2F)c(Cl)nc(-n2cccn2)c1=O)C(F)(F)F (centres undefined) | 100% |  | 100% | 99% |  |  | 100% | 99% | 0% | 99% | 92% | 0%
CC(C)Cn1c(C2CCCC2)c(Cl)nc(-n2cccn2)c1=O | 0% | 100% | 91% | 99% | 100% | 0% |  |  |  |  |  | 
